Among the data in ChEMBL document CHEMBL4118061, “Design and synthesis of potent HIV-1 protease inhibitors with (S)-tetrahydrofuran-tertiary amine-acetamide as P2-ligand: Structure-activity studies and biological evaluation” (Eur J Med Chem, 2017) are IC50 values, retold here.

The structures appear in SMILES notation.

For the experiment, the target named is Protease (Human immunodeficiency virus 1, UniProt Q9YQ12). Kind of experiment: Inhibition of HIV1 protease expressed in Escherichia coli using Arg-Glu (EDANS)-Ser-GlnAsn-Tyr-Pro-Ile-Val-Gln-Lys(DABCYL)-Arg as substrate preincubated for 20 to 30 mins followed by substrate addition measured for 10 mins by FRET method. In short, it runs like this: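 Wild-type HIV-1 protease, cloned and expressed in E. coli, then purified. Inhibitors were dissolved in DMSO and diluted. Reaction buffer: 0.1 M sodium acetate, 1 M NaCl, 1 mM EDTA, 1 mM DTT, 2% DMSO, 1 mg/mL BSA, pH 4.7. Enzyme and inhibitor were preincubated 20-30 min at room temperature, then substrate was added. FRET read-out was recorded for about 10 min.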
Sequence of Protease (Q9YQ12 whole entry): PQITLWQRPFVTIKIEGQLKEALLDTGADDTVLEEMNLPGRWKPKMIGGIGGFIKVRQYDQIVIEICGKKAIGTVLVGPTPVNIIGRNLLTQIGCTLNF
In turn, `COc1ccc(S(=O)(=O)N(CC(C)C)C[C@@H](O)[C@H](Cc2ccccc2)NC(=O)CN(CC(=O)N(C)C)[C@H]2CCOC2)cc1OC` showed an IC50 above 1000 nM.

For the molecule `COCCN(CC(=O)N[C@@H](Cc1ccccc1)[C@H](O)CN(CC(C)C)S(=O)(=O)c1ccc(N)cc1)[C@@H]1CCOC1`, the IC50 came to 22.8 nM.

Molecule `COCCN(CC(=O)N[C@@H](Cc1ccccc1)[C@H](O)CN(CC(C)C)S(=O)(=O)c1ccc(OC)cc1)[C@@H]1CCOC1` yielded an IC50 of 6.85 nM.

Molecule `CC(C)CN(C[C@@H](O)[C@H](Cc1ccccc1)NC(=O)CN(CC(=O)N(C)C)[C@H]1CCOC1)S(=O)(=O)c1ccc(N)cc1` showed an IC50 of 38 nM.

As for `CC(C)CN(C[C@@H](O)[C@H](Cc1ccccc1)NC(=O)CN[C@@H]1CCOC1)S(=O)(=O)c1ccc2c(c1)OCO2`, the IC50 was found to be 53.4 nM.

On to `COCCN(CC(=O)N[C@@H](Cc1ccccc1)[C@H](O)CN(CC(C)C)S(=O)(=O)c1ccc2c(c1)OCO2)[C@H]1CCOC1`, for which it took 0.77 nM to reach half-maximal inhibition (IC50).

In the case of `CC(C)CN(C[C@@H](O)[C@H](Cc1ccccc1)NC(=O)CN(CC(=O)N(C)C)[C@H]1CCOC1)S(=O)(=O)c1ccc([N+](=O)[O-])cc1`, the midpoint of inhibition, the IC50, lay at 270 nM.

In turn, `CC(C)CN(C[C@@H](O)[C@H](Cc1ccccc1)NC(=O)CN(CC(N)=O)[C@H]1CCOC1)S(=O)(=O)c1ccc(OC(F)(F)F)cc1` came in with an IC50 of 530 nM.

In the case of `CC(C)CN(C[C@@H](O)[C@H](Cc1ccccc1)NC(=O)CN(CC(N)=O)[C@H]1CCOC1)S(=O)(=O)c1ccc(N)cc1`, the IC50 stood at 57 nM.

For the molecule `CC(C)CN(C[C@@H](O)[C@H](Cc1ccccc1)NC(=O)CN[C@H]1CCOC1)S(=O)(=O)c1ccc([N+](=O)[O-])cc1`, the IC50 was found to be 46.3 nM.

In the case of `COCCN(CC(=O)N[C@@H](Cc1ccccc1)[C@H](O)CN(CC(C)C)S(=O)(=O)c1ccc2c(c1)OCO2)[C@@H]1CCOC1`, the midpoint of inhibition, the IC50, lay at 6 nM.

Take `COc1ccc(S(=O)(=O)N(CC(C)C)C[C@@H](O)[C@H](Cc2ccccc2)NC(=O)CN(CC(=O)N2CCOCC2)[C@H]2CCOC2)cc1`: the IC50 was 44 nM.

Consider `COc1ccc(S(=O)(=O)N(CC(C)C)C[C@@H](O)[C@H](Cc2ccccc2)NC(=O)CN([C@H]2CCOC2)S(C)(=O)=O)cc1OC`, for which the IC50 is above 1000 nM.

Turning to `CC(C)CN(C[C@@H](O)[C@H](Cc1ccccc1)NC(=O)CN([C@H]1CCOC1)S(C)(=O)=O)S(=O)(=O)c1ccc(OC(F)(F)F)cc1`, the half-maximal inhibitory concentration (IC50) is above 1000 nM.

Molecule `COc1ccc(S(=O)(=O)N(CC(C)C)C[C@@H](O)[C@H](Cc2ccccc2)NC(=O)CN(CC(=O)N2CCOCC2)[C@H]2CCOC2)cc1OC` returned an IC50 above 1000 nM.

Take `CC(C)CN(C[C@@H](O)[C@H](Cc1ccccc1)NC(=O)CN[C@H]1CCOC1)S(=O)(=O)c1ccc(OC(F)(F)F)cc1`: half-maximal inhibition (IC50) was put at 290 nM.

On to `CC(C)CN(C[C@@H](O)[C@H](Cc1ccccc1)NC(=O)CN(CC(=O)N(C)C)[C@H]1CCOC1)S(=O)(=O)c1ccc(CO)cc1`, for which the IC50 came out at 65 nM.

In turn, `CC(C)CN(C[C@@H](O)[C@H](Cc1ccccc1)NC(=O)CN(CC(=O)N1CCOCC1)[C@H]1CCOC1)S(=O)(=O)c1ccc(OC(F)(F)F)cc1` came in with an IC50 of 910 nM.

On to `CC(C)CN(C[C@@H](O)[C@H](Cc1ccccc1)NC(=O)CN[C@H]1CCOC1)S(=O)(=O)c1ccc2c(c1)OCO2`, for which the IC50 was 1.65 nM.

Molecule `COc1ccc(S(=O)(=O)N(CC(C)C)C[C@@H](O)[C@H](Cc2ccccc2)NC(=O)CN(CC(N)=O)[C@H]2CCOC2)cc1` displayed an IC50 of 20.4 nM.

`COc1ccc(S(=O)(=O)N(CC(C)C)C[C@@H](O)[C@H](Cc2ccccc2)NC(=O)CN(CC(N)=O)[C@H]2CCOC2)cc1OC`: the IC50 is 9.9 nM.

Turning to `COc1ccc(S(=O)(=O)N(CC(C)C)C[C@@H](O)[C@H](Cc2ccccc2)NC(=O)CN[C@H]2CCOC2)cc1OC`, the IC50 was determined as 310 nM.

The molecule `CC(C)CN(C[C@@H](O)[C@H](Cc1ccccc1)NC(=O)CN([C@H]1CCOC1)S(C)(=O)=O)S(=O)(=O)c1ccc(N)cc1` came in with an IC50 of 59.8 nM.

The molecule `COCCN(CC(=O)N[C@@H](Cc1ccccc1)[C@H](O)CN(CC(C)C)S(=O)(=O)c1ccc([N+](=O)[O-])cc1)[C@H]1CCOC1` gave an IC50 of 17.7 nM.

`COc1ccc(S(=O)(=O)N(CC(C)C)C[C@@H](O)[C@H](Cc2ccccc2)NC(=O)CN(CC(=O)N(C)C)[C@H]2CCOC2)cc1` returned an IC50 of 28.6 nM.

On to `COCCN(CC(=O)N[C@@H](Cc1ccccc1)[C@H](O)CN(CC(C)C)S(=O)(=O)c1ccc(N)cc1)[C@H]1CCOC1`, for which the IC50 was found to be 0.88 nM.

`CC(C)CN(C[C@@H](O)[C@H](Cc1ccccc1)NC(=O)CN([C@H]1CCOC1)S(C)(=O)=O)S(=O)(=O)c1ccc2c(c1)OCO2` had an IC50 of 22.9 nM.

In turn, `CC(C)CN(C[C@@H](O)[C@H](Cc1ccccc1)NC(=O)CN(CC(=O)N(C)C)[C@H]1CCOC1)S(=O)(=O)c1ccc2c(c1)OCO2` showed an IC50 of 56.9 nM.

In turn, `COCCN(CC(=O)N[C@@H](Cc1ccccc1)[C@H](O)CN(CC(C)C)S(=O)(=O)c1ccc(OC)c(OC)c1)[C@H]1CCOC1` had an IC50 of 190 nM.

On to `CC(C)CN(C[C@@H](O)[C@H](Cc1ccccc1)NC(=O)CN[C@H]1CCOC1)S(=O)(=O)c1ccc(CO)cc1`, for which the half-inhibitory concentration (IC50) worked out at 10.2 nM.

The molecule `CC(C)CN(C[C@@H](O)[C@H](Cc1ccccc1)NC(=O)CN[C@@H]1CCOC1)S(=O)(=O)c1ccc(N)cc1` came in with an IC50 of 141 nM.

In turn, `CC(C)CN(C[C@@H](O)[C@H](Cc1ccccc1)NC(=O)CN(CC(N)=O)[C@H]1CCOC1)S(=O)(=O)c1ccc([N+](=O)[O-])cc1` registered an IC50 of 33.6 nM.

Take `CC(C)CN(C[C@@H](O)[C@H](Cc1ccccc1)NC(=O)CN[C@H]1CCOC1)S(=O)(=O)c1ccc(N)cc1`: the IC50 stood at 4.11 nM.

Turning to `CC(C)CN(C[C@@H](O)[C@H](Cc1ccccc1)NC(=O)CN(CC(=O)N1CCOCC1)[C@H]1CCOC1)S(=O)(=O)c1ccc(N)cc1`, it took 160 nM to reach half-maximal inhibition (IC50).

`CC(C)CN(C[C@@H](O)[C@H](Cc1ccccc1)NC(=O)CN(CC(N)=O)[C@H]1CCOC1)S(=O)(=O)c1ccc(CO)cc1` showed an IC50 of 19.3 nM.

For `CC(C)CN(C[C@@H](O)[C@H](Cc1ccccc1)NC(=O)CN([C@H]1CCOC1)S(C)(=O)=O)S(=O)(=O)c1ccc(CO)cc1`, half-maximal inhibition (IC50) was put at 22.7 nM.

`COCCN(CC(=O)N[C@@H](Cc1ccccc1)[C@H](O)CN(CC(C)C)S(=O)(=O)c1ccc(OC)cc1)[C@H]1CCOC1` came in with an IC50 of 0.35 nM.

Molecule `CC(C)CN(C[C@@H](O)[C@H](Cc1ccccc1)NC(=O)CN(CC(=O)N1CCOCC1)[C@H]1CCOC1)S(=O)(=O)c1ccc([N+](=O)[O-])cc1` displayed an IC50 of 98.1 nM.

Molecule `CC(C)CN(C[C@@H](O)[C@H](Cc1ccccc1)NC(=O)CN(CC(=O)N1CCOCC1)[C@H]1CCOC1)S(=O)(=O)c1ccc(CO)cc1` displayed an IC50 of 110 nM.

Regarding `COc1ccc(S(=O)(=O)N(CC(C)C)C[C@@H](O)[C@H](Cc2ccccc2)NC(=O)CN([C@H]2CCOC2)S(C)(=O)=O)cc1`, the IC50 came to 12.6 nM.

Turning to `CC(C)CN(C[C@@H](O)[C@H](Cc1ccccc1)NC(=O)CN(CC(N)=O)[C@H]1CCOC1)S(=O)(=O)c1ccc2c(c1)OCO2`, the IC50 is above 1000 nM.

In the case of `COCCN(CC(=O)N[C@@H](Cc1ccccc1)[C@H](O)CN(CC(C)C)S(=O)(=O)c1ccc(OC(F)(F)F)cc1)[C@H]1CCOC1`, half-maximal inhibition (IC50) was put at 68 nM.

For the molecule `COc1ccc(S(=O)(=O)N(CC(C)C)C[C@@H](O)[C@H](Cc2ccccc2)NC(=O)CN[C@@H]2CCOC2)cc1`, the IC50 came out at 16 nM.

`COCCN(CC(=O)N[C@@H](Cc1ccccc1)[C@H](O)CN(CC(C)C)S(=O)(=O)c1ccc(CO)cc1)[C@H]1CCOC1` returned an IC50 of 4.26 nM.

The molecule `CC(C)CN(C[C@@H](O)[C@H](Cc1ccccc1)NC(=O)CN(CC(=O)N1CCOCC1)[C@H]1CCOC1)S(=O)(=O)c1ccc2c(c1)OCO2` gave an IC50 of 27.2 nM.

For the molecule `CC(C)CN(C[C@@H](O)[C@H](Cc1ccccc1)NC(=O)CN(CC(=O)N(C)C)[C@H]1CCOC1)S(=O)(=O)c1ccc(OC(F)(F)F)cc1`, the IC50 is above 1000 nM.

The molecule `COc1ccc(S(=O)(=O)N(CC(C)C)C[C@@H](O)[C@H](Cc2ccccc2)NC(=O)CN[C@H]2CCOC2)cc1` returned an IC50 of 2.23 nM.

As for `CC(C)CN(C[C@@H](O)[C@H](Cc1ccccc1)NC(=O)CN([C@H]1CCOC1)S(C)(=O)=O)S(=O)(=O)c1ccc([N+](=O)[O-])cc1`, half-maximal inhibition (IC50) was put at 291 nM.

One may read the IC50 as the concentration that gives 50% inhibition. Read a low IC50 as higher potency.
